The source made the active and inactive calls. No cut-off for these calls is given here.

Data set [1] has as its target Neuronal acetylcholine receptor; alpha3/beta4 (Rattus norvegicus, UniProt P04757+P12392). The experiment in a line: Non-competitive inhibition of rat alpha3beta4 nAChR expressed in KX cells assessed as reduction in current by whole-cell patch clamp assay. Format: cell-based. The method, boiled down: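 KXα3β4R2 cells (rat α3β4) grown in MEM with 10% FBS and 0.7 mg/ml geneticin at 37 °C, 5% CO2, and harvested at 70% confluence. Whole-cell clamp at […] holding potential in HEPES pH 7.4 bath (120 mM NaCl, 3.1 mM KCl, 2 mM CaCl2, 5 mM glucose) at room temperature. Pipette solution: CsCl, ATP, EGTA, pH 7.2. Agents were applied from 0.1 nM upward with 100 µM (S)-nicotine; IC50 taken from current decrease relative to nicotine alone (100%).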

The test system of data set [2] is Rattus norvegicus. Put plainly: Toxicity in Wistar rat assessed as inhibition of conditioned place preference at 1/20 to 1/10 LD50, ip in absence of nicotine preconditioning. Format: organism-based. Conditions: in vivo.
Data set [3] relates to Rattus norvegicus. Put plainly: Effect on basal locomotor activity in Wistar rat at 1/20 to 1/10 LD50, ip. The conditions noted are these: in vivo. Format: ADME, organism-based.
Data set [4] has as its system Rattus norvegicus. Put plainly: Behavioral effect in Wistar rat assessed as inhibition of nicotine-induced conditioned place preference at 1/20 LD50, ip administered during post-conditioning test phase on day 5 of nicotine treatment. Format: functional, organism-based. The method, boiled down: (§1)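 Male Wistar rats (250–300 g), on restricted chow and handled for 5 days. A 15-min baseline excluded rats with a side preference. On days 2–4, two 30-min sessions per day: vehicle in the morning, nicotine 0.175 mg/kg ip in the afternoon, each in opposite compartments. On day 5, agent given ip (5 ml/kg) 60 min before nicotine, then tested immediately. Score is post- minus pre-conditioning time in the drug-paired compartment; n = 7–14.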

Data set [5] concerns Rattus norvegicus. The experiment in a line: Behavioral effect in Wistar rat assessed as inhibition of nicotine-induced conditioned place preference at 10 mg/kg, ip administered during post-conditioning test phase on day 5 of nicotine treatment. Format: functional, organism-based. Also on record: dose 10 mg/kg. The method, boiled down: as §1
The test system of data set [6] is Rattus norvegicus. The experiment in a line: Toxicity in Wistar rat assessed as inhibition of conditioned place preference at 10 mg/kg, ip in absence of nicotine preconditioning. In kind it is organism-based. Set-up: dose 10 mg/kg, route intraperitoneal. The conditions noted are these: in vivo.
In data set [7] the test system is Rattus norvegicus. The experiment in a line: Effect on basal locomotor activity in Wistar rat at 5 mg/kg, ip. In kind it is ADME, organism-based. Set-up: dose 5 mg/kg, route intraperitoneal. The conditions noted are these: in vivo.

Sequence of Neuronal acetylcholine receptor; alpha3/beta4 (P04757 whole entry): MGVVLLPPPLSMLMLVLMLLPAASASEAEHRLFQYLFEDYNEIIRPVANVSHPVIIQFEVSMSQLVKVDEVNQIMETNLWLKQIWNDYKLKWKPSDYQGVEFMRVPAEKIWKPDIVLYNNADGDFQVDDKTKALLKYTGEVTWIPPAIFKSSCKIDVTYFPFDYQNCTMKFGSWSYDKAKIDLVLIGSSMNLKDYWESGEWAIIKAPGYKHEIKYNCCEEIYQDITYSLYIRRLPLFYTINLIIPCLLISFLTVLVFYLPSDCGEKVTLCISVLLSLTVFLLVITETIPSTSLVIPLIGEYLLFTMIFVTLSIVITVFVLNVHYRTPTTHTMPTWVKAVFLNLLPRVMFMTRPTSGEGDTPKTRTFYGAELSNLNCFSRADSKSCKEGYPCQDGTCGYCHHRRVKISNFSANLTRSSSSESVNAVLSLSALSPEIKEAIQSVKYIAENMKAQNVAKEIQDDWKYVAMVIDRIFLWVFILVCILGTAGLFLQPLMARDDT
Sequence of Neuronal acetylcholine receptor; alpha3/beta4 (P12392 whole entry): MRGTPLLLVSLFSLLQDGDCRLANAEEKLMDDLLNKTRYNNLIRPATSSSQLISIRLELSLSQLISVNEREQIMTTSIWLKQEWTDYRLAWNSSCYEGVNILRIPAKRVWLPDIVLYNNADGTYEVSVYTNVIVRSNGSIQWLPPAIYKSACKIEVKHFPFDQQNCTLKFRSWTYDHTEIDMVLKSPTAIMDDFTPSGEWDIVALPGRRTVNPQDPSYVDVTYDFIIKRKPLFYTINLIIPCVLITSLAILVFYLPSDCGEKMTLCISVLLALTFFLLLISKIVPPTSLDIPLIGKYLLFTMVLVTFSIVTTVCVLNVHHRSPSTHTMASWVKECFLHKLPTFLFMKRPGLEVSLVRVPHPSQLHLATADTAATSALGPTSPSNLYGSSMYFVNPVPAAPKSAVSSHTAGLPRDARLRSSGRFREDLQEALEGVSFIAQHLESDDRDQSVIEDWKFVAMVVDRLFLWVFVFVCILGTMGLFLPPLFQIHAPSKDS

A word on the IC50: it is the concentration needed to halve the response being measured. With `COc1ccc2c(c1)[C@]13CCCC[C@@H]1[C@H](C2)N(CCC1OCCO1)CC3`, in data set [1], the IC50 amounted to 7.14 µM. The Activity entry in data set [2] and in data set [3] was “Non-toxic” throughout.

`CCC(=O)CN1CC[C@@]23CCCC[C@@H]2[C@@H]1Cc1ccc(OC)cc13`: in data set [1], the half-maximal inhibitory concentration (IC50) was found to be 2.5 µM.

As to `COc1ccc2c(c1)[C@]13CCCC[C@@H]1[C@H](C2)N(CC1=NCCN1)CC3`, the IC50 in data set [1] turned out to be 6.61 µM.

Consider `COc1ccc2c(c1)[C@]13CCCC[C@@H]1[C@H](C2)NCC3`, for which, in data set [1], the IC50 stood at 3.08 µM.

On to `COc1ccc2c(c1)[C@]13CCCC[C@@H]1[C@H](C2)N(CC1OCCO1)CC3`, for which, in data set [1], the IC50 was 1.95 µM. Further, the Activity result in data set [2] and in data set [3] was “Non-toxic” throughout.

With `COc1ccc2c(c1)[C@]13CCCC[C@@H]1[C@H](C2)N(CC#N)CC3`, the IC50 in data set [1] is 10.5 µM. Besides, in data set [4], the inhibition result was “Active”. Besides, the Activity entry in data set [2] and in data set [3] was “Non-toxic” throughout.

In the case of `COc1ccc2c(c1)[C@]13CCCC[C@@H]1[C@H](C2)N(CC(N)=O)CC3`, in data set [1], the IC50 was 41.4 µM.

As to `COc1ccc2c(c1)[C@]13CCCC[C@@H]1[C@H](C2)N(CCC(C)=O)CC3`, the IC50 in data set [1] is 2.57 µM.

For `COc1ccc2c(c1)[C@]13CCCC[C@@H]1[C@H](C2)N(CCC#N)CC3`, the half-inhibitory concentration (IC50) in data set [1] was determined as 176 µM.

On to `COc1ccc2c(c1)[C@]13CCCC[C@@H]1[C@H](C2)N(CCCC#N)CC3`, for which, in data set [1], the half-maximal inhibitory concentration (IC50) stood at 87 µM.

For the compound `COc1ccc2c(c1)[C@]13CCCC[C@@H]1[C@H](C2)N(C)CC3` [DEXTROMETHORPHAN], the half-inhibitory concentration (IC50) in data set [1] came out at 11.1 µM. Also, the inhibition result in data set [5] is “Active”. In addition, the Activity entry in data set [6] and in data set [7] was “Non-toxic” in each case.

These data come from ChEMBL document CHEMBL3351392, “Synthesis, in vitro and in vivo studies, and molecular modeling of N-alkylated dextromethorphan derivatives as non-competitive inhibitors of α3β4 nicotinic acetylcholine receptor” (Bioorg Med Chem, 2014).
